Measured values taken from ChEMBL document CHEMBL1154546, “Synthesis of 5- and 6-substituted 2-(4-dimethylaminophenyl)-1,3-benzoxazoles and their in vitro and in vivo evaluation as imaging agents for amyloid plaque” (Bioorg Med Chem Lett, 2009).
Activity calls are given as the source filed them.

Target: not listed separately
Experiment: Displacement of [3H]BTA1 from amyloid beta (1 to 40) peptide by […]
Settings: not given

Compound | Ki
CN(C)c1ccc(-c2nc3ccc(NC(=O)c4ccc(I)cc4)cc3o2)cc1 | 60.1 nM
Cc1cccc(C(=O)Nc2ccc3oc(-c4ccc(N(C)C)cc4)nc3c2)c1 | 13.4 nM
COc1cc(C(=O)Nc2ccc3oc(-c4ccc(N(C)C)cc4)nc3c2)cc(OC)c1OC | 109 nM
Cc1ccccc1C(=O)Nc1ccc2oc(-c3ccc(N(C)C)cc3)nc2c1 | 18.9 nM
Cc1ccccc1C(=O)Nc1ccc2nc(-c3ccc(N(C)C)cc3)oc2c1 | 112 nM
COc1cc(C(=O)Nc2ccc3nc(-c4ccc(N(C)C)cc4)oc3c2)cc(OC)c1OC | 628 nM
CN(C)c1ccc(-c2nc3cc(NC(=O)c4ccccc4)ccc3o2)cc1 | 12 nM
Cc1ccc(C(=O)Nc2ccc3nc(-c4ccc(N(C)C)cc4)oc3c2)cc1 | 86 nM
Cc1cccc(C(=O)Nc2ccc3nc(-c4ccc(N(C)C)cc4)oc3c2)c1 | 31.5 nM
Cc1ccc(C(=O)Nc2ccc3oc(-c4ccc(N(C)C)cc4)nc3c2)cc1 | 13.2 nM
CN(C)c1ccc(-c2nc3cc(NC(=O)c4ccc5c(c4)OCO5)ccc3o2)cc1 | 17.2 nM
CN(C)c1ccc(-c2nc3cc(NC(=O)c4ccc(I)cc4)ccc3o2)cc1 | 9.3 nM
CN(C)c1ccc(-c2nc3ccc(NC(=O)c4ccc5c(c4)OCO5)cc3o2)cc1 | 19.7 nM
CN(C)c1ccc(-c2nc3ccc(NC(=O)c4ccccc4)cc3o2)cc1 | 26 nM

System: Papio anubis
Experiment: In vivo binding affinity to amyloid beta (1 to 40) peptide in ovariectomized baboon by SPECT imaging
Format: functional, organism-based
Settings: tested as the 123I-labelled form
In short: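 Nonhuman primate fasted 18-24 h, immobilized with ketamine (10 mg/kg i.m.) plus glycopyrrolate (10 μg/kg i.m.) 2 h before study, intubated, kept on 2.5% isoflurane, vitals checked every 15 min. 123I tracer (3.2 mCi in 8 mL, ethanol/saline) injected. Continuous brain-dedicated SPECT at 159 keV for 1 h. Reconstruction used ramp plus Butterworth filter (cutoff 0.65 cm-1).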

Compound | Activity
CN(C)c1ccc(-c2nc3cc(NC(=O)c4ccc(I)cc4)ccc3o2)cc1 | inactive
